Assay outcomes: PubChem, The Scripps Research Institute Molecular Screening Center
This excerpt belongs to a sample that is enriched for hits.
RORA inh: RORA (human) inhibition | 0.43% of 65,000 active | P35398 | inhibition, % at 10 µM | CHO-K1 Gal4-RORA LBD luciferase reporter, luminescence;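 active = inhibition above the mean of all tested compounds plus 3 SD, cut at about 52% in these data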
Target sequence (P35398 whole entry, looked up, the tested form may be a part): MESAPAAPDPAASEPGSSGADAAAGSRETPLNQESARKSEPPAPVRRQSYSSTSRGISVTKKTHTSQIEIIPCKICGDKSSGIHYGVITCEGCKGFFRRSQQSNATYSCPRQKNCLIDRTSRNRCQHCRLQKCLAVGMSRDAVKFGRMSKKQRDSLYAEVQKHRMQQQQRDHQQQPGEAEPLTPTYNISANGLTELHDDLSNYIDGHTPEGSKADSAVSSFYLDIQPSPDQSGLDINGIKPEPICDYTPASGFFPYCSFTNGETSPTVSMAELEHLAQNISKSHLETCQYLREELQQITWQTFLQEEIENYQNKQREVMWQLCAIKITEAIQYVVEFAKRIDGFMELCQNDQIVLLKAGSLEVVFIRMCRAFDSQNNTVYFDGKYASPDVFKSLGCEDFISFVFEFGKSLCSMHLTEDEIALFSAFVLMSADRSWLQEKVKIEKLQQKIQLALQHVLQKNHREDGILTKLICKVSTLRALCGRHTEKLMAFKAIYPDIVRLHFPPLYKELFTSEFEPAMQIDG
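Material: transiently transfected CHO-K1 cells, Gal4-DBD/human RORA-LBD fusion plus 5xGal4-luciferase reporter; doses: single concentration per compound, 10 µM final; incubation: 20 h at 37 °C; detection: luminescence from basal luciferase reporter expression; read-out: % inhibition of basal luciferase versus +RORA/-RORA DMSO controls; replication: tested once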
A number is an active result.

What do the screens show for `Cc1cccc(-c2noc(Cc3ccccc3)n2)c1`?
RORA inh: inactive

How did O=C(Nc1nnc(C23CC4CC(CC(C4)C2)C3)s1)c1ccco1 do in these assays?
RORA inh: inactive

What do the screens show for `Cc1csc(=N)n1-c1ccc(Cl)cc1`?
RORA inh: inactive

How did CS(=O)(=O)c1nc(-c2ccco2)cc(C(F)(F)F)n1 do in these assays?
RORA inh: 54

How did CC1=CC(C)=Nc2ccc(C)cc2N1 do in these assays?
RORA inh: inactive

Results for CCOC(=O)CN1CC23C=CC(O2)C(C(=O)Nc2ccc(F)c(C)c2)C3C1=O (stereo unspecified) ?
RORA inh: inactive

How did O=C(c1ccc(-c2nnc(-c3ccccc3)o2)cc1)N1CCCCCC1 do in these assays?
RORA inh: inactive

How did Cc1noc(C)c1COC(=O)CCc1nc2ccccc2c(=O)[nH]1 do in these assays?
RORA inh: inactive

What do the screens show for `O=C(Cc1cccs1)Nc1nc2ccccc2s1`?
RORA inh: inactive

How did CCN(CC)C(=O)c1sc2nc(-c3ccc(OC)cc3)cn2c1C do in these assays?
RORA inh: inactive

Results for CCSc1cc(C2C(C#N)=C(N)OC(C)=C2C(=O)OC)c(C)o1 (stereo unspecified) ?
RORA inh: inactive

How did CS(=O)(=O)c1ccc2nc(NC(=O)c3ccco3)sc2c1 do in these assays?
RORA inh: inactive

Results for Cc1cnc(-c2nnc(N(C)C(=O)c3cnccn3)s2)cn1 ?
RORA inh: inactive

Results for CCC12CN(C(=O)c3ccc(OC)cc3)CC(CC)(CN(C(=O)c3ccc(OC)cc3)C1)C2=O ?
RORA inh: inactive

Results for CCC(=O)Nc1cccc(-c2nnc(SCC(=O)c3ccccc3)n2C)c1 ?
RORA inh: inactive

How did CCOC(=O)C1C(C)=CC(=O)CC1c1ccco1 (stereo unspecified) do in these assays?
RORA inh: inactive

Results for COC(=O)c1sc(NC(=O)c2ccoc2C)nc1C ?
RORA inh: inactive

What do the screens show for `Cn1ccnc1-c1nc2ccccc2[nH]c1=O`?
RORA inh: inactive

Results for Cc1ccc(C(=O)/C=C/Nc2ccccn2)cc1 ?
RORA inh: 89.6

What do the screens show for `CC(C)n1c(=S)[nH]c2c1c(=O)[nH]c(=O)n2C`?
RORA inh: inactive

What do the screens show for `CCC(NC(=O)Nc1ncccc1C)(C(F)(F)F)C(F)(F)F`?
RORA inh: inactive

How did CCc1ccccc1NC(=O)COC(=O)C1CC(=O)N(c2ccc(F)cc2)C1 (stereo unspecified) do in these assays?
RORA inh: inactive

Results for CC1CCCCC1NC(=O)CSc1nc2ccccc2c(=O)n1Cc1ccco1 (stereo unspecified) ?
RORA inh: inactive

Results for CCOC(=O)C1=C(C)NC(=O)NC1c1ccc(NC(C)=O)cc1 (stereo unspecified) ?
RORA inh: inactive

What do the screens show for `Cc1ccc(NC(=O)NC2(C(=O)NCc3ccco3)CCCCC2)cc1`?
RORA inh: inactive

How did COc1cc(/C=N/O)ccc1OCc1ccc(C(=O)O)cc1 do in these assays?
RORA inh: 89

What do the screens show for `COC(=O)/C(=C1/Oc2cc(C)oc(=O)c2S1)C(F)(F)F`?
RORA inh: 94.7

Results for O=c1nc(-c2ccccc2)cn[nH]1 ?
RORA inh: inactive

How did Brc1cccc(-c2nnc(-c3ccccc3)o2)c1 do in these assays?
RORA inh: inactive

Results for Cc1ccc(-c2cnc(NC(=O)CCC(=O)N3CCCCC3)n2C)cc1 ?
RORA inh: 76.6

How did c1ccc(Cn2c(-c3ccco3)nc3nc4ccccc4nc32)cc1 do in these assays?
RORA inh: inactive

What do the screens show for `CCOC(=O)c1cnn2c(C)cc(-c3ccccc3)nc12`?
RORA inh: inactive

How did Cn1c(-c2ccccc2)cc2c3no[n+]([O-])c3ccc21 do in these assays?
RORA inh: 66.4

Results for O=S1(=O)C=C(Sc2nc3cc(Cl)ccc3o2)c2ccccc21 ?
RORA inh: 75.3

Results for CCNc1nc(N)c(C(=O)c2ccc(Cl)s2)s1 ?
RORA inh: inactive

How did CC(C)c1ccc(NC(=O)CSc2nc3c(c(=O)[nH]2)CCC3)cc1 do in these assays?
RORA inh: inactive

Results for COc1ccc(Cn2c(C3CC3)nc3ccc(NC(=O)c4ccco4)cc3c2=O)cc1 ?
RORA inh: inactive

Results for O=C(COC(=O)c1cc(=O)[nH]c2ccccc12)NC(=O)NC1CCCCC1 ?
RORA inh: inactive

Results for CCC1CCCCN1C(=O)COC(=O)c1ccc(S(=O)(=O)N2CCOCC2)cc1 (stereo unspecified) ?
RORA inh: inactive

Results for O=C(O)c1cccc(S(=O)(=O)N2CCSCC2)c1 ?
RORA inh: inactive

What do the screens show for `COc1ccc(CN(CC(=O)NCC2CCCO2)C(=O)CCC(=O)Nc2cc(C)ccn2)cc1` (stereo unspecified)?
RORA inh: inactive

What do the screens show for `O=c1c2ccccc2nc2sc3ccccc3n12`?
RORA inh: inactive

Results for CCOc1ccccc1C1CC(=O)Nc2cc(OC)c(OC)c(OC)c21 (stereo unspecified) ?
RORA inh: inactive

What do the screens show for `O=c1cc(N2CCc3ccccc32)[nH]c(=O)n1Cc1ccc(F)cc1`?
RORA inh: inactive

What do the screens show for `CCCOc1ccccc1C1CC(=O)Nc2cc3c(cc21)OCCO3` (stereo unspecified)?
RORA inh: 60

Results for COc1ccccc1-c1cc(C(F)(F)F)nc(S(=O)(=O)CCCC(=O)Nc2cc(C)on2)n1 ?
RORA inh: 70

Results for Cc1cc(C)n2nc(SCc3cc(=O)n4ccccc4n3)nc2n1 ?
RORA inh: inactive

Results for O=C(COc1ccccc1Cl)Nc1ccc(Cl)cn1 ?
RORA inh: inactive

What do the screens show for `O=C(O)CNC1=NCCC1`?
RORA inh: inactive

How did O=C(c1ccc2c(c1)OCO2)N1CCc2ccccc2C1 do in these assays?
RORA inh: inactive

What do the screens show for `C=CCOC(=O)c1sc(NC(=O)c2ccco2)nc1C`?
RORA inh: inactive

How did CC(C)(C)c1ccc(-c2noc(CCC(N)=O)n2)cc1 do in these assays?
RORA inh: 88

What do the screens show for `COC(=O)c1nnn(CC(=O)Nc2cccc(Cl)c2)c1C(=O)OC`?
RORA inh: inactive

What do the screens show for `CC#CCCCC(=O)Nc1cccc(C(=O)O)c1`?
RORA inh: inactive

How did Cc1cccc(C)c1NC(=O)c1cc(S(=O)(=O)N2CCOCC2)ccc1F do in these assays?
RORA inh: inactive

Results for CCOc1ccc(OCc2cccc(C(=O)N3CCOCC3)c2)cc1 ?
RORA inh: 77

Results for COc1cc2ccccc2cc1C(=O)Nc1cccnc1 ?
RORA inh: inactive

What do the screens show for `CC(C)Cn1c(N)c(C(=O)CSc2ccc3c(c2)OCCO3)c(=O)n(C)c1=O`?
RORA inh: 78

Results for O=C(Nc1ccc(S(=O)(=O)N2CCCC2)cc1)c1ccc(CN2CCOCC2)cc1 ?
RORA inh: inactive

What do the screens show for `COc1ccc(NC(=O)CSc2nnc(Cn3c(=O)sc4ccccc43)n2C)c(OC)c1`?
RORA inh: inactive

What do the screens show for `Nc1nnnn1/N=C/C(Br)=C/c1ccccc1`?
RORA inh: 77

How did COc1ccccc1C1/C(=C(/O)c2ccc(Cl)cc2)C(=O)C(=O)N1CCN1CCOCC1 (stereo unspecified) do in these assays?
RORA inh: inactive

How did Cc1cc(OCC(=O)N2CCOCC2)c(C(C)C)cc1Cl do in these assays?
RORA inh: inactive

What do the screens show for `c1ccc2nc(-c3nc4ccccc4[nH]3)ccc2c1`?
RORA inh: 66

Results for COc1ccc(CCNC(=O)CSc2nc(-c3ccco3)cc(C(F)(F)F)n2)cc1OC ?
RORA inh: inactive
